Numbered stars: 1 amine (or outer) side, 2 acyl side, 3 side chain; on linkers, the order of the positions; unused ones are H or OH. Bridge positions count the residues as written; N and C are the ends. Square brackets hold non-standard residues; d marks the D form. Peptide text beside a SMILES is read from it. * marks the point of attachment. hTyr(3S-OH,4S-OH,3'-OSO3H) = N[C@H](C(=O)O)[C@H](O)[C@@H](O)c1ccc(O)c(OS(=O)(=O)O)c1; Orn(4R-OH,5R-OH) = O=C([C@H](C[C@@H](O)[C@@H](O)N[*:3])N[*:1])[*:2]; Pro(3S-OH,4S-Me) = C[C@H]1CN[C@H](C(=O)O)[C@H]1O; X1 = CCCCCOc1ccc(-c2cc(-c3ccc(C(=O)*)cc3)no2)cc1; Gln(3R-OH) = NC(=O)C[C@@H](O)[C@H](N)C(=O)O; Hyp = O=C(O)[C@@H]1C[C@@H](O)CN1
Columns and labels:
[1] = Clearance in lung transplant recipient invasive aspergillosis patient at 150 mg, iv QD for 4 consecutive days by HPLC; format: ADME, organism-based; settings: human, in vivo
Homo sapiens [2] = assay: Hepatotoxicity in lung transplant recipient invasive aspergillosis patient assessed as total bilirubin level at 150 mg, iv QD for 4 consecutive days measured post last dose; format: toxicity, organism-based; settings: in vivo
Outline: (§1)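 Serum creatinine, AST, ALT and total bilirubin were recorded from routine clinical laboratory tests before enrolment and again after BAL, at a mean of 10.7 days after infusion.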

[3] = Ratio of drug level in alveolar cell to plasma of lung transplant recipient invasive aspergillosis patient at 150 mg, iv QD for 4 consecutive days measured after 3 hrs post last dose; format: ADME, organism-based, Pneumocyte; settings: human, alveolar cells / plasma
[4] = Drug level in alveolar cells of lung transplant recipient invasive aspergillosis patient at 150 mg, iv QD for 4 consecutive days measured after 24 hrs post last dose by HPLC; format: ADME, organism-based, Pneumocyte; settings: human, read-out: Drug uptake
Outline: (§2)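 150-mg IV micafungin, then bronchoscopy with BAL (20-ml saline aliquots) at the stated time after the dose. Blood was drawn in heparin at the same time. The BAL fluid was spun at 400 × g for 5 min at 4°C; supernatant and cell pellet were frozen at −80°C. Micafungin was measured by solid-phase extraction and C8 HPLC with UV detection at 271.5 nm, using anidulafungin as internal standard.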

[5] = Drug level in epithelial lining fluid of lung transplant recipient invasive aspergillosis patient at 150 mg, iv QD for 4 consecutive days measured after 8 hrs post last dose by HPLC; format: ADME, organism-based; settings: human, read-out: Drug uptake; outline: as §2
[6] = Tmax in lung transplant recipient invasive aspergillosis patient plasma at 150 mg, iv QD for 4 consecutive days by HPLC; format: ADME, organism-based; settings: human
Outline: (§3)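 150-mg IV dose; BAL at 3, 5, 8, 18 or 24 h after the dose, about 4 subjects per time group. Plasma, ELF and alveolar cell drug was measured by reversed-phase HPLC with UV detection. Values were averaged per time point. Cmax is the highest mean over the five groups; Tmax is the mean dose-to-BAL time of that group.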

[7] = Drug level in epithelial lining fluid of lung transplant recipient invasive aspergillosis patient at 150 mg, iv QD for 4 consecutive days measured after 24 hrs post last dose by HPLC; format: ADME, organism-based; settings: human, read-out: Drug uptake; outline: as §2
[8] = Ratio of drug level in epithelial lining fluid to plasma in lung transplant recipient invasive aspergillosis patient at 150 mg, iv QD for 4 consecutive days measured after 18 hrs post last dose; format: ADME, organism-based; settings: human
Homo sapiens [9] = assay: Hepatotoxicity in lung transplant recipient invasive aspergillosis patient assessed as serum AST level at 150 mg, iv QD for 4 consecutive days measured post last dose; format: toxicity, organism-based; settings: in vivo; outline: as §1
[10] = Drug level in epithelial lining fluid of lung transplant recipient invasive aspergillosis patient at 150 mg, iv QD for 4 consecutive days measured after 3 hrs post last dose by HPLC; format: ADME, organism-based; settings: human, read-out: Drug uptake; outline: as §2
[11] = Ratio of AUC (0 to 24 hrs) in lung transplant recipient invasive aspergillosis patient epithelial lining fluid to MIC90 for Aspergillus fumigatus; format: functional
[12] = Ratio of Cmax in lung transplant recipient invasive aspergillosis patient alveolar cell to MIC90 for Aspergillus fumigatus; format: functional, Pneumocyte
[13] = Drug level in alveolar cells of lung transplant recipient invasive aspergillosis patient at 150 mg, iv QD for 4 consecutive days measured after 3 hrs post last dose by HPLC; format: ADME, organism-based, Pneumocyte; settings: human, read-out: Drug uptake; outline: as §2
[14] = Drug level in epithelial lining fluid of lung transplant recipient invasive aspergillosis patient at 150 mg, iv single dose measured after 5 hrs post dose by HPLC; settings: human, read-out: Drug uptake
[15] = Cmax in alveolar cells of lung transplant recipient invasive aspergillosis patient at 150 mg, iv QD for 4 consecutive days by HPLC; format: ADME, organism-based, Pneumocyte; parameters: dose 150 mg, route intravenous; settings: human; outline: as §3
[16] = Ratio of drug level in epithelial lining fluid to plasma in lung transplant recipient invasive aspergillosis patient at 150 mg, iv QD for 4 consecutive days measured after 24 hrs post last dose; format: ADME, organism-based; settings: human
[17] = AUC (0 to 24 hrs) in alveolar cell of lung transplant recipient invasive aspergillosis patient plasma at 150 mg, iv administered as single dose; format: ADME, organism-based, Pneumocyte; parameters: time < 24 hr, dose 150 mg, route intravenous; settings: human, alveolar cells
Outline: (§4)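 Single 150-mg IV dose in adult lung transplant recipients. Plasma, ELF (epithelial lining fluid) and alveolar cell concentrations were measured by HPLC at the time of bronchoscopy. AUC0-24 came from a population model: a linear four-compartment model fit to all compartments, with the plasma two-compartment model used for the plasma profile.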

[18] = Ratio of drug level in epithelial lining fluid to plasma in lung transplant recipient invasive aspergillosis patient at 150 mg, iv QD for 4 consecutive days measured after 3 hrs post last dose; format: ADME, organism-based; settings: human
[19] = Ratio of AUC (0 to 24 hrs) in lung transplant recipient invasive aspergillosis patient alveolar cell to MIC90 for Aspergillus fumigatus; format: functional, Pneumocyte
[20] = Ratio of drug level in alveolar cell to plasma of lung transplant recipient invasive aspergillosis patient at 150 mg, iv QD for 4 consecutive days measured after 8 hrs post last dose; format: ADME, organism-based, Pneumocyte; settings: human, alveolar cells / plasma
[21] = Cmax in epithelial lining fluid of lung transplant recipient invasive aspergillosis patient at 150 mg, iv QD for 4 consecutive days by HPLC; format: ADME, organism-based; parameters: dose 150 mg, route intravenous; settings: human; outline: as §3
[22] = Ratio of drug level in alveolar cell to plasma of lung transplant recipient invasive aspergillosis patient at 150 mg, iv QD for 4 consecutive days measured after 18 hrs post last dose; format: ADME, organism-based, Pneumocyte; settings: human, alveolar cells / plasma
[23] = AUC (0 to 24 hrs) in lung transplant recipient invasive aspergillosis patient plasma at 150 mg, iv administered as single dose; format: ADME, organism-based; parameters: dose 150 mg, time < 24 hr, route intravenous; settings: human; outline: as §4
[24] = Ratio of drug level in epithelial lining fluid to plasma in lung transplant recipient invasive aspergillosis patient at 150 mg, iv QD for 4 consecutive days measured after 8 hrs post last dose; format: ADME, organism-based; settings: human
[25] = Ratio of drug level in alveolar cell to plasma of lung transplant recipient invasive aspergillosis patient at 150 mg, iv single dose measured after 5 hrs post dose; settings: human, alveolar cells / plasma

SMILES: CCCCCOc1ccc(-c2cc(-c3ccc(C(=O)N[C@H]4C[C@@H](O)[C@@H](O)NC(=O)[C@@H]5[C@@H](O)[C@@H](C)CN5C(=O)[C@H]([C@H](O)CC(N)=O)NC(=O)[C@H]([C@H](O)[C@@H](O)c5ccc(O)c(OS(=O)(=O)O)c5)NC(=O)[C@@H]5C[C@@H](O)CN5C(=O)[C@H]([C@@H](C)O)NC4=O)cc3)no2)cc1 [MICAFUNGIN] (X1-[Orn(4R-OH,5R-OH)]T[Hyp][hTyr(3S-OH,4S-OH,3'-OSO3H)][Gln(3R-OH)][Pro(3S-OH,4S-Me)]; lactam 1-C)
- clearance [1]: 21.8 mL/min
- Activity (Homo sapiens [2]): 0.74 mg/dL
- Kp at 3 h [3]: 1.53
- concentration at 24 h [4]: 9990 ng/mL
- concentration at 8 h [5]: 50 ng/mL
- Tmax [6]: 4 h
- concentration at 24 h [7]: 1380 ng/mL
- Kp at 18 h [8]: 0.04
- Activity (Homo sapiens [9]): 28.6 IU/L
- concentration at 3 h [10]: 40 ng/mL
- Ratio [11]: 923.1
- Ratio [12]: 1115
- concentration at 3 h [13]: 7170 ng/mL
- concentration at 5 h [14]: 710 ng/mL
- Cmax [15]: 17400 ng/mL
- Kp at 24 h [16]: 1.1
- AUC(0-t) at 24 h [17]: 208 µg·h/mL
- Kp at 3 h [18]: 0.01
- Ratio [19]: 13340
- Kp at 8 h [20]: 1.23
- Cmax [21]: 1380 ng/mL
- Kp at 18 h [22]: 7.62
- AUC(0-t) at 24 h [23]: 79.2 µg·h/mL
- Kp at 8 h [24]: 0.01
- Kp at 5 h [25]: 0.61

From ChEMBL document CHEMBL1629691, “Intrapulmonary pharmacokinetics and pharmacodynamics of micafungin in adult lung transplant patients” (Antimicrob Agents Chemother, 2010)
